# Results reported in ChEMBL document CHEMBL4765342, “Substituted benzothiophene and benzofuran derivatives as a novel class of bone morphogenetic Protein-2 upregulators: Synthesis, anti-osteoporosis efficacies in ovariectomized rats and a zebrafish model, and ADME properties” (Eur J Med Chem, 2020).
# Active and inactive are the calls of the source. The rule behind the calls is not given here.
# Tests used:
# [1] = Renal toxicity in BALB/c mouse assessed as effect on serum urea level at 50 to 100 mg/kg, ig administered for 14 days; format: organism-based; settings: in vivo, po, 336 h, dose 50-100 mg/kg, time 14 day
# Summary of the method: (§1)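 BALB/c mice, 10 per group, gavaged daily for 14 days at 50 or 100 mg/kg; blank control group included. Hair, behaviour and neurological signs (fremitus, convulsion, spasm, gait disturbance) were observed. At day 14, mice were weighed and given routine blood tests and serum biochemistry (ALT, AST, urea, creatinine; n = 10). Liver and kidney were examined on paraffin-embedded histology sections.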
# [2] = tested on: Rattus norvegicus; assay: Antiosteoporotic activity in Sprague-Dawley rat model of OVX-induced bone loss assessed as increase in thickness of trabeculae at 30 mg/kg, ig administered for 3 months with 1 day break after 6 consecutive days administration; format: functional, organism-based
# Summary of the method: (§2)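 Female SD rats given bilateral ovariectomy (sham: fat tissue removed instead), adapted 1 week beforehand; dosing began on postoperative day 10, n = 10 per group. Test drugs as 3 mg/mL suspension by gavage; raloxifene hydrochloride at 0.5 mg/mL. Controls got water. Tetracycline 30 mg/kg ip 16 and 3 days before euthanasia. Tibia stained sections give trabecular morphology and TBV%. BMD of L4-6 measured by densitometry under pentobarbital 45 mg/kg anaesthesia. Reported as mean ± SD.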
# [3] = Permeability across apical to basolateral side in human Caco-2 cells assessed as […] yellow leakage at 10 uM incubated for 2 hrs LC-MS/MS analysis; format: ADME, cell-based; settings: caco-2, 2 h
# Summary of the method: (§3)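 Caco-2 monolayers, apical to basolateral direction. Plates preincubated 30 min at 37 °C, then exposed to 10 µM compound for 2 h at 37 °C without shaking. Donor and receiver samples were quenched, centrifuged and measured by LC/MS/MS, in duplicate. Papp calculated from receiver concentration, area and time. Monolayer integrity checked by TEER and by Lucifer yellow leakage (30 min, 37 °C, ex 485/em 530 nm).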
# [4] = Solubility in PBS buffer at pH 7.4 assessed as precipitation of compound at 625 nM; format: physicochemical; settings: pH 7.4, 0.625 µM
# [5] = Toxicity in BALB/c mouse assessed as hepatocyte nucleus mitosis at 50 to 100 mg/kg, ig administered for 14 days; format: organism-based; settings: in vivo, po, 336 h, dose 50-100 mg/kg, time 14 day; summary of the method: as §1
# [6] = Toxicity in BALB/c mouse assessed as effect on hair at 50 to 100 mg/kg, ig administered for 14 days; format: organism-based; settings: in vivo, po, 336 h, dose 50-100 mg/kg, time 14 day; summary of the method: as §1
# [7] = Hepatotoxicity in BALB/c mouse assessed as effect on serum AST level at 50 to 100 mg/kg, ig administered for 14 days; format: toxicity, organism-based; settings: in vivo, po, 336 h, dose 50-100 mg/kg, time 14 day; summary of the method: as §1
# [8] = Toxicity in BALB/c mouse assessed as fremitus at 50 to 100 mg/kg, ig administered for 14 days; format: organism-based; settings: in vivo, po, 336 h, dose 50-100 mg/kg, time 14 day; summary of the method: as §1
# [9] = Toxicity in BALB/c mouse assessed as convulsion at 50 to 100 mg/kg, ig administered for 14 days; format: organism-based; settings: in vivo, po, 336 h, dose 50-100 mg/kg, time 14 day; summary of the method: as §1
# [10] = tested on: Rattus norvegicus; assay: Antiosteoporotic activity in Sprague-Dawley rat model of OVX-induced bone loss assessed as increase in trabecular bone volume at 30 mg/kg, ig administered for 3 months with 1 day break after 6 consecutive days administration; format: functional, organism-based; summary of the method: as §2
# [11] = tested on: Rattus norvegicus; assay: Antiosteoporotic activity in Sprague-Dawley rat model of OVX-induced bone loss assessed as narrowed gap between trabeculae at 30 mg/kg, ig administered for 3 months with 1 day break after 6 consecutive days administration; format: functional, organism-based; summary of the method: as §2
# [12] = tested on: Rattus norvegicus; assay: Antiosteoporotic activity in Sprague-Dawley rat model of OVX-induced bone loss assessed as increase in number of trabeculae at 30 mg/kg, ig administered for 3 months with 1 day break after 6 consecutive days administration; format: functional, organism-based; summary of the method: as §2
# [13] = tested on: Rattus norvegicus; assay: Antiosteoporotic activity in Sprague-Dawley rat model of OVX-induced bone loss assessed as increase in trabecular bone mineral density at 30 mg/kg, ig administered for 3 months with 1 day break after 6 consecutive days administration; format: functional, organism-based; summary of the method: as §2
# [14] = Solubility in PBS buffer at pH 7.4 assessed as precipitation of compound at 312.5 nM; format: physicochemical; settings: pH 7.4, 0.3125 µM
# [15] = Toxicity in BALB/c mouse assessed as necrosis in renal tubular epithelial cells at 50 to 100 mg/kg, ig administered for 14 days; format: organism-based; settings: in vivo, po, 336 h, dose 50-100 mg/kg, time 14 day
# Summary of the method: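 BALB/c mice, 10 per group: untreated blank group plus low (50 mg/kg) and high (100 mg/kg) dose groups, intragastric once daily for 14 days. Hair, behaviour and neurological signs monitored throughout. At day 14 mice were weighed and dissected. Kidney and liver tissue was fixed in 3 mm pieces, dehydrated through graded alcohol, cleared in xylene, embedded in paraffin, sectioned and examined histopathologically.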
# [16] = Solubility in PBS buffer at pH 7.4 assessed as precipitation of compound at 2500 nM; format: physicochemical; settings: pH 7.4, 2.5 µM
# [17] = Apparent permeability across apical to basolateral side in human Caco-2 cells at 10 uM incubated for 2 hrs LC-MS/MS analysis; format: ADME, cell-based; settings: Caco-2; summary of the method: as §3
# [18] = Toxicity in BALB/c mouse assessed as muscle spasm at 50 to 100 mg/kg, ig administered for 14 days; format: organism-based; settings: in vivo, po, 336 h, dose 50-100 mg/kg, time 14 day; summary of the method: as §1
# [19] = Solubility in PBS buffer at pH 7.4 assessed as precipitation of compound at 156.25 nM; format: physicochemical; settings: pH 7.4, 0.15625 µM
# [20] = Toxicity in BALB/c mouse assessed as inflammatory infiltration in liver at 50 to 100 mg/kg, ig administered for 14 days; format: organism-based; settings: in vivo, po, 336 h, dose 50-100 mg/kg, time 14 day; summary of the method: as §1
# [21] = Solubility in PBS buffer at pH 7.4 assessed as precipitation of compound at 5000 nM; format: physicochemical; settings: pH 7.4, 5 µM
# [22] = Toxicity in BALB/c mouse assessed as gait disturbance at 50 to 100 mg/kg, ig administered for 14 days; format: organism-based; settings: in vivo, po, 336 h, dose 50-100 mg/kg, time 14 day; summary of the method: as §1
# [23] = Solubility in PBS buffer at pH 7.4 assessed as precipitation of compound at 10000 nM; format: physicochemical; settings: pH 7.4, 10 µM
# [24] = Renal toxicity in BALB/c mouse assessed as effect on serum creatinine level at 50 to 100 mg/kg, ig administered for 14 days; format: organism-based; settings: in vivo, po, 336 h, dose 50-100 mg/kg, time 14 day; summary of the method: as §1
# [25] = Toxicity in BALB/c mouse assessed as effect on behavioral change at 50 to 100 mg/kg, ig administered for 14 days; format: organism-based; settings: in vivo, po, 336 h, dose 50-100 mg/kg, time 14 day; summary of the method: as §1
# [26] = Toxicity in BALB/c mouse assessed as effect on liver megakaryocyte at 50 to 100 mg/kg, ig administered for 14 days; format: organism-based; settings: in vivo, po, 336 h, dose 50-100 mg/kg, time 14 day; summary of the method: as §1
# [27] = Toxicity in BALB/c mouse assessed as effect on body weight at 50 to 100 mg/kg, ig administered for 14 days; format: organism-based; settings: in vivo, po, 336 h, dose 50-100 mg/kg, time 14 day; summary of the method: as §1
# [28] = Permeability across apical to basolateral side in human Caco-2 cells assessed as transepithelial electrical resistance at 10 uM incubated for 2 hrs LC-MS/MS analysis; format: ADME, cell-based; settings: caco-2, 2 h; summary of the method: as §3
# [29] = Hepatotoxicity in BALB/c mouse assessed as effect on serum ALT level at 50 to 100 mg/kg, ig administered for 14 days; format: toxicity, organism-based; settings: in vivo, po, 336 h, dose 50-100 mg/kg, time 14 day; summary of the method: as §1
# [30] = Toxicity in BALB/c mouse assessed as hepatocyte necrotic foci at 50 to 100 mg/kg, ig administered for 14 days; format: organism-based; settings: in vivo, po, 336 h, dose 50-100 mg/kg, time 14 day; summary of the method: as §1
# [31] = tested on: Rattus norvegicus; assay: Antiosteoporotic activity in Sprague-Dawley rat model of OVX-induced bone loss assessed as increase in trabecular bone mineral density at 5 mg/kg, ig administered for 3 months with 1 day break after 6 consecutive days administration; format: functional, organism-based; summary of the method: as §2
# [32] = tested on: Rattus norvegicus; assay: Antiosteoporotic activity in Sprague-Dawley rat model of OVX-induced bone loss assessed as increase in number of trabeculae at 5 mg/kg, ig administered for 3 months with 1 day break after 6 consecutive days administration; format: functional, organism-based; summary of the method: as §2
# [33] = tested on: Rattus norvegicus; assay: Antiosteoporotic activity in Sprague-Dawley rat model of OVX-induced bone loss assessed as increase in thickness of trabeculae at 5 mg/kg, ig administered for 3 months with 1 day break after 6 consecutive days administration; format: functional, organism-based; summary of the method: as §2
# [34] = tested on: Rattus norvegicus; assay: Antiosteoporotic activity in Sprague-Dawley rat model of OVX-induced bone loss assessed as increase in trabecular bone volume at 5 mg/kg, ig administered for 3 months with 1 day break after 6 consecutive days administration; format: functional, organism-based; summary of the method: as §2
# [35] = tested on: Rattus norvegicus; assay: Antiosteoporotic activity in Sprague-Dawley rat model of OVX-induced bone loss assessed as narrowed gap between trabeculae at 5 mg/kg, ig administered for 3 months with 1 day break after 6 consecutive days administration; format: functional, organism-based; summary of the method: as §2
# [36] = species on record: Danio rerio; assay: Antiosteoporotic activity in Zebra fish model of dexamethasone-induced bone loss assessed as increase in BMP-2 expression at 1 uM incubated for 24 hrs in presence of dexamethasone by Western blot analysis; format: functional, organism-based
# Summary of the method: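 Protein extracts were prepared from untreated, dexamethasone-treated and drug-treated (1 µM, 24 h) zebrafish, and BMP-2 protein was then assessed.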
# [37] = species on record: Danio rerio; assay: Antiosteoporotic activity in Zebra fish model of dexamethasone-induced bone loss assessed as increase in bone mineralization by measuring increase in integrated optical density 6hpf embryo treated for 72 hrs with dexamethasone followed by incubation with drug and measured after 6 days post-fertilization by alizarin dye based imaging analysis; format: functional, organism-based; settings: dose 1-25 µM, time 3.0 day
# Summary of the method: (§4)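 AB-line zebrafish embryos at 6 hpf held in dexamethasone solution for 72 h, then exposed to drug, and cultured to 6 dpf. Larvae stained with alizarin red, rehydrated, decolorised and photographed. Stained area and integrated optical density were summed over the left-flank branchial bones: cleithrum, compass, opercle and branchiostegal rays. Values expressed relative to untreated controls set at 1.00.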
# [38] = species on record: Danio rerio; assay: Antiosteoporotic activity in Zebra fish model of dexamethasone-induced bone loss assessed as increase in bone mineralization at 1 to 25 uM 6hpf embryo treated for 72 hrs with dexamethasone followed by incubation with drug and measured after 6 days post-fertilization by alizarin dye based imaging analysis; format: functional, organism-based; settings: dose 1-25 µM, time 3.0 day; summary of the method: as §4
# [39] = molecular target: Runt-related transcription factor 2 (Mus musculus) (UniProt Q08775); assay: Upregulation of Runx2 transcriptional activity in mouse MC3T3-E1 cells transfected with p6OSE2-luc at 100 uM incubated for 48 hrs by firefly luciferase reporter gene assay relative to control; format: cell-based; settings: filed as activator
# Summary of the method: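 MC3T3-E1 cells reverse-transfected in suspension with p6OSE2-luc (Runx2-responsive reporter), 100 ng DNA per well, 10^5 cells/ml in α-MEM with 10% FBS, 37 °C in CO2. After 24 h the medium was replaced with complete medium containing compound, with lovastatin as positive control. Firefly luciferase read after a further 48 h as relative luminescence units. Significance by Dunnett's test.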
# Runt-related transcription factor 2 (Mus musculus), sequence (Q08775 whole entry): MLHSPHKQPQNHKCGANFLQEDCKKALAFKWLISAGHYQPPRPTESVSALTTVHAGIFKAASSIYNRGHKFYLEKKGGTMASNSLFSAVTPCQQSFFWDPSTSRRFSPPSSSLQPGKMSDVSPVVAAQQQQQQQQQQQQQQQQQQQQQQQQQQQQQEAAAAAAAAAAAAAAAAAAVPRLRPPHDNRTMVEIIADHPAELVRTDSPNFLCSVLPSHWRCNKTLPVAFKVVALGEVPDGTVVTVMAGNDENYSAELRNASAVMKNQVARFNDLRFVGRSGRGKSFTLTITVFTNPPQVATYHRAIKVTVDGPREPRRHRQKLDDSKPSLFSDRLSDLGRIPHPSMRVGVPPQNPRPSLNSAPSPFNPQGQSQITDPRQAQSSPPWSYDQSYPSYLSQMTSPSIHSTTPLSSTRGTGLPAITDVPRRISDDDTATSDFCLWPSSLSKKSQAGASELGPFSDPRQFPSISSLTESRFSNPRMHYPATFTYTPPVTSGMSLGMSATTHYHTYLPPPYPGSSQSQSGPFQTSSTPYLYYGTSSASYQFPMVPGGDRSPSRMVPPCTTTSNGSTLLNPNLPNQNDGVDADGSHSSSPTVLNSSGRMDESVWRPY
smiles,measurement,setting,value
CCOC(=O)c1cc2ccc(OC)cc2o1,Activity,[1],Non-Toxic
same,Activity,[2],Active
same,Activity,[3],0.152%
same,solubility,[4],Soluble
same,Activity,[5],Toxic
same,Activity,[6],Non-Toxic
same,Activity,[7],Non-Toxic
same,Activity,[8],Non-Toxic
same,Activity,[9],Non-Toxic
same,Activity,[10],Active
same,Activity,[11],Active
same,Activity,[12],Active
same,Activity,[13],Active
same,solubility,[14],Soluble
same,Activity,[15],Toxic
same,solubility,[16],Insoluble
same,"Papp A→B at 2 h, 10 µM",[17],< 0.00247 ×10⁻⁶ cm/s
same,Activity,[18],Non-Toxic
same,solubility,[19],Soluble
same,Activity,[20],Toxic
same,solubility,[21],Insoluble
same,Activity,[22],Non-Toxic
same,solubility,[23],Insoluble
same,Activity,[24],Non-Toxic
same,Activity,[25],Non-Toxic
same,Activity,[26],Toxic
same,Activity,[27],Non-Toxic
same,Activity,[28],373 Ω·cm²
same,Activity,[29],Non-Toxic
same,Activity,[30],Toxic
O=C(c1ccc(OCCN2CCCCC2)cc1)c1c(-c2ccc(O)cc2)sc2cc(O)ccc12,Activity,[31],Active
same,Activity,[32],Active
same,Activity,[33],Active
same,Activity,[34],Active
same,Activity,[35],Active
COc1ccc2cc(C(=O)NCCN(C)C)oc2c1,Activity,[2],Active
same,Activity,[36],Active
same,Activity,[10],Active
same,Activity,[11],Active
same,Activity,[12],Active
same,Activity,[13],Active
same,Activity,[37],Dose-dependent effect
same,Activity,[38],Active
same,Activity,[39],267%
